Assay outcomes: PubChem BioAssay, several laboratories
Rows were chosen to be rich in hits. Some 3.4% of all compounds tested hit in one or more screens of this group.
ANO1 activ: TMEM16A chloride channel activators or potentiators, primary screen, cell-based, HTS. Anoctamin-1 (Mus musculus), Q8BHY3. HEK293 TMEM16A/YFP-H148Q/I152L, iodide quench fluorescence; hits give low values. B-score at 10 µM. hit rate 0.3% among 340,000. AID 623877, 2012;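 active = fluorescence-ratio B-score plate-corrected deviation score at least 3 library SD below zero, with starting fluorescence score within 5 deviations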;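 note: channel opened by trigger with iodide after compound preincubation; score built on the fluorescence ratio of max minus min over baseline; more negative score means more quench and so TMEM16A activation or potentiation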
Target sequence (Q8BHY3 whole entry, looked up): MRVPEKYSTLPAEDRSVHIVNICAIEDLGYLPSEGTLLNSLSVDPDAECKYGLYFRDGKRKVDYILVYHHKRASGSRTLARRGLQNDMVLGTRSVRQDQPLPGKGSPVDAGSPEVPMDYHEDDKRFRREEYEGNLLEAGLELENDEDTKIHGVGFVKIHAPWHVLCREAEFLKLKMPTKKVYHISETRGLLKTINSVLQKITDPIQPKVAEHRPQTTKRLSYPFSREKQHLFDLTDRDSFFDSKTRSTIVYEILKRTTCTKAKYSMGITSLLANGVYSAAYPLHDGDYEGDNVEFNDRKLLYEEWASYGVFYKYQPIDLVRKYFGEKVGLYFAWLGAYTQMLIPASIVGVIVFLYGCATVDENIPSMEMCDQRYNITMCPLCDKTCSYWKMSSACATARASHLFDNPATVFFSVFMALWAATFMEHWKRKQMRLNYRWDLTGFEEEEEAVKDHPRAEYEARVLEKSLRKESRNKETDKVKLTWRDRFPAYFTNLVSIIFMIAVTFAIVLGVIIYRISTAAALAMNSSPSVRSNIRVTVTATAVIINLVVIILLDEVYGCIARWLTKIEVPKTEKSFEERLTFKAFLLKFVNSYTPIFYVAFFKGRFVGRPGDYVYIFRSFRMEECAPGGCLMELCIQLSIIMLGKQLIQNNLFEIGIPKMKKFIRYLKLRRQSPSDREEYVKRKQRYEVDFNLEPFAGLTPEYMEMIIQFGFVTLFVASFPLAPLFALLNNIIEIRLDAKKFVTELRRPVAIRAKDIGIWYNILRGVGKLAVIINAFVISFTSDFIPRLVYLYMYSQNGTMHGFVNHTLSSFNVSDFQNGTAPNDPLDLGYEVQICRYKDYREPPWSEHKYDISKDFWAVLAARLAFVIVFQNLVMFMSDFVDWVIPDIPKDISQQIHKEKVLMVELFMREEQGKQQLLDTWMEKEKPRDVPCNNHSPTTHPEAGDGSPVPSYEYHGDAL
HTR2A ag: mouse Htr2a agonists via beta-arrestin recruitment, primary screen, cell-based, luminescence | 5-hydroxytryptamine receptor 2A (Mus musculus), P35363 | CHO-K1 mHTR2A beta-arrestin complementation; percent of 30 µM serotonin response | activation, % at 7.6 µM | hit rate 0.66% among 360,000 | AID 624169, 2012;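 active = activation above a run cutoff, the mean activation of all tested compounds plus 3 SD, cut at about 14% in these data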;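 note: 0% = plate median of compound wells and 100% = 30 µM serotonin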
TMEM16A inh: TMEM16A chloride channel inhibitors, primary screen, cell-based, HTS. normalized B-score (activity score, 25-100; higher = stronger inhibition) at 10 µM. HEK293 TMEM16A/YFP iodide influx fluorescence, ionomycin. Anoctamin-1 (Mus musculus), Q8BHY3. hit rate 1.2% among 310,000;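 active = ratio plate-corrected score three or more library SD toward inhibition, starting fluorescence score within five deviations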;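 note: score derived from kinetic fluorescence span divided by baseline fluorescence per well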
beta cell repl: inducers of MIN6 beta-cell proliferation, primary screen, ATP luminescence, uHTS; AID 2380, 2010; hit rate 0.29% among 330,000; proliferation, % at 10 µM; MIN6 cells proliferation, ATPlite luminescence, 48 h; cells starved in 0.2% serum; 100% = growth in 10% serum;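 active = compounds whose signal lies at least 3.5 SD above the mean of all wells on their plate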;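 note: 0% = DMSO-treated cells in low-serum medium and 100% = 10% serum control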
MC4R barr agon: MC4R agonists recruiting beta-arrestin, primary screen, cell-based, luminescence, agonist arm of biased-ligand search; U2OS MC4R beta-arrestin complementation; percent of melanotan II response, DMSO zero; Melanocortin receptor 4 (Homo sapiens), P32245; activation, % at 8.9 µM; hit rate 0.98% among 360,000;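 active = activation above a per-plate cutoff, the mean activation of sample wells on that plate plus 3 SD, cut at about 8% in these data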
MC4R antag cAMP: MC4R antagonists of cAMP signaling, primary screen, cell-based, TR-FRET, antagonist arm of biased-ligand search. Melanocortin receptor 4 (Homo sapiens), P32245. MC4R-expressing cells, MTII-stimulated cAMP, LANCE TR-FRET. inhibition, % at 6.5 µM. hit rate 0.48% among 360,000;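 active = inhibition above its plate's cutoff, the mean of tested wells on that plate plus 3 SD, cut at about 29% in these data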;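 note: 0% = Melanotan II alone and 100% = Melanotan II plus saturating MCL0020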
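Test system: U2OS cells stably expressing human melanocortin 4 receptor (MC4R); also added: Melanotan II challenge; compound: 6.5 µM single dose; timing: 30-min compound preincubation, 1-h Melanotan II challenge, 1-h detection, room temperature; signal: Eu-cAMP/anti-cAMP TR-FRET, emission 671 nm; repeats: one well per compound, no replicates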
* = called active by the depositor; i = inactive; / = not tested or not shown.

SMILES | ANO1 activ | HTR2A ag | TMEM16A inh | beta cell repl | MC4R barr agon | MC4R antag cAMP
O=C(Nc1cccnc1)Nc1ccccn1 | -6.4* | 5 | i | -1 | 1 | -4
O=C(COC(=O)c1ccc(Cl)c(Cl)c1)NC1CCCC1 | / | -6 | i | 1 | 0 | 3
Cc1ccc(-c2nc(CSCC(=O)N3CCN(C(=O)c4ccco4)CC3)c(C)o2)cc1 | i | 0 | i | -2 | -1 | -1
O=C1OC(C(=O)NCc2ccccc2)Cc2ccccc21 (stereo unspecified) | i | 0 | i | 2 | -3 | 11
COc1cccc(-c2c(C(=O)N/N=C/c3cccnc3)nnn2-c2nonc2N)c1 | -37* | 1 | i | -2 | -3 | 10
CCCCCCCCN1C(=O)[C@H](CC(=O)NCc2ccc(C)o2)C[C@@]2(C(=O)OCC)CCC=C12 | / | -4 | / | / | / | /
C=CCN(C(=O)Cn1nnc2ccccc21)C(C(=O)NCCOC)c1ccc(OC)cc1OC (stereo unspecified) | -6* | -5 | i | -2 | -1 | 1
CN=C(Nc1ccc2c(c1)OCO2)SC1CC(=O)N(c2ccccc2)C1=O (stereo unspecified) | i | 1 | 25* | -3 | 0 | -4
CCOc1ccccc1NC(=S)NCCc1ccc(F)cc1 | i | -6 | i | -3 | -3 | 1
CSC1=NSC2=NC(=O)/C(=C\c3cccs3)C(=N)N12 | i | 1 | 100* | / | 0 | 5
CC1=CC(=O)c2c(O)ccc(O)c2C1=O | / | / | 100* | / | / | /
COC(=O)NCC(c1ccc2c(c1)OCO2)N1CCN(c2ccccc2)CC1 (stereo unspecified) | i | -7 | i | -1 | -3 | -4
COc1cc(N/C=C(\C(C)=O)c2ccccc2)cc(OC)c1 | -5.4* | 3 | i | -1 | 2 | 3
O=C(c1ccc2ccccc2c1)C1CCCN(C(=O)c2cnccn2)C1 (stereo unspecified) | -4.6* | -4 | i | -1 | -1 | 0
Cc1ccc(C(C)NC(=O)C2CCCC2)cc1C (stereo unspecified) | i | 6 | i | -3 | -1 | 1
COc1ccc([N+](=O)[O-])cc1NC(=S)NC(=O)C(C)(C)C | i | -3 | i | 0 | -4 | 6
CCn1c(COc2cccc3ccccc23)nnc1SCC(=O)OC1CCCCC1 | i | 0 | 100* | -4 | 0 | 9
O=S(=O)(N1CCCCC1)N1CCN(c2cc(Cl)ccc2Cl)CC1 | -8* | -2 | i | / | 0 | -6
Cc1cccc(NS(=O)(=O)c2ccc(C(=O)N3CCC3)cc2)c1C | i | -3 | i | 3 | 2 | 8
COc1ccc(C(C)(C)C)cc1NC(=O)COC(=O)C1=NNC(=O)CC1 | i | 3 | / | 2 | -1 | -3
COc1ccc(C)cc1NS(=O)(=O)c1ccc(Cl)nc1 | i | 1 | / | 2 | 0 | 1
CC(=O)c1ccc2ccccc2c1OC(=O)c1ccncc1 | / | -2 | / | / | -2 | 3
O=C(CSc1ncnc2ccccc12)NCc1ccc2c(c1)OCO2 | i | -1 | i | 7.7* | 1 | 13
Cc1noc(NS(=O)(=O)c2ccc(NC(=O)C(F)(F)C(F)(F)C(F)(F)F)cc2)c1C | i | -2 | i | -2 | 0 | 7
COc1cc(/C=C/c2nc3ccccc3s2)cc(OC)c1O | -6.9* | 4 | i | -6 | -1 | 5
SMILES | ANO1 activ | HTR2A ag | TMEM16A inh | beta cell repl | MC4R barr agon | MC4R antag cAMP
Cc1nc2ncnn2c(C)c1CCC(=O)NCCc1ccccc1 | i | 4 | i | -1 | 2 | -3
N#C/C(=C(/O)CCl)c1nc2c(s1)CCc1ccccc1-2 | i | -8 | 25* | 0 | 2 | 10
O=Cc1nccc2ccccc12 | -6.5* | -2 | / | / | -2 | -15
CN(C)c1ccc(-c2nnc(-c3ccccc3F)o2)cc1 | i | 8 | i | -4 | -1 | 8
CCc1nc2c(OCCC3CCCCC3)cccn2c1N(C)C(=O)c1cccs1 | / | -12 | / | / | -4 | 8
COc1ccc([C@H]2CC(=O)C[C@@H](CCn3cc(-c4nccn4C)nn3)O2)cc1 | / | 6 | / | / | / | /
Cc1cc(C(=O)N/N=C/c2cc(Br)ccc2OC(=O)c2ccccc2Cl)n[nH]1 | i | 0 | i | -6 | -3 | 10
